For one data set, the system named is Mus musculus. As to the kind of experiment: In vivo binding affinity to GlyT1 in ddY mouse brain hippocampus at 33.3 kBq, iv after 30 mins in presence of nonradioactive compound 2 mg/kg, iv administered 15 mins prior to compound administration relative to control. It counts as functional, organism-based. Set-up: dose 2 mg/kg. The following applies: tested as the 125I-labelled form. The essentials: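 Blocking study in male ddY mice (6 weeks, 30–35 g). The blocker (2 mg/kg in 30% DMSO/saline) was injected i.v. 15 min before about 33.3 kBq [125I]tracer i.v.; mice were killed at 30 or 60 min. Brains were divided into cortex, corpus callosum, hippocampus, thalamus, midbrain, medulla and cerebellum, weighed and gamma-counted as % dose/g. Values are mean ± SD, n = 5–6, compared to control by Kruskal–Wallis with Dunn's post-test.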

In data set [1] the target is T1, Sodium- and chloride-dependent glycine transporter 1 (Rattus norvegicus) (UniProt P28572).
T1 sequence (whole entry): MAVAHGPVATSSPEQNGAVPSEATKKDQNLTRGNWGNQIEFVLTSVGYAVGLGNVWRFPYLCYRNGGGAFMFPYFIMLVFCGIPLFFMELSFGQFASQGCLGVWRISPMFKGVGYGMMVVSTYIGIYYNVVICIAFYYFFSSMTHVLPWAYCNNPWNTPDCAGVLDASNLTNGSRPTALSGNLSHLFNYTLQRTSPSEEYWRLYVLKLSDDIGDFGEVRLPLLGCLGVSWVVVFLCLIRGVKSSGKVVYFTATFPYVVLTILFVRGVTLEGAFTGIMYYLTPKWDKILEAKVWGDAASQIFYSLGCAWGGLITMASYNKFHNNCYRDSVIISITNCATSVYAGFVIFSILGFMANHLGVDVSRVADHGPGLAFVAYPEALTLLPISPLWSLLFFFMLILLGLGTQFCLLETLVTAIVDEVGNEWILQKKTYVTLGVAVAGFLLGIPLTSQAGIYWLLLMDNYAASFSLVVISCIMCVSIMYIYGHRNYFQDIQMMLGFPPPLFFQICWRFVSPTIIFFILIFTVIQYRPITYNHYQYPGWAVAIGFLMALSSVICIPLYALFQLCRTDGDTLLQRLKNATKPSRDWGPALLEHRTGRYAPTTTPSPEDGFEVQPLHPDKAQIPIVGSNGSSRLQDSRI
Put plainly: Binding affinity to GlyT1 in rat brain medullary region at 0.03 to 0.04 nM preincubated for 20 mins in binding buffer before compound addition measured after 30 mins by autoradiography in presence of 0.01 mM GlyT1 inhibitor ALX5407 relative to control. The following applies: tested as the 125I-labelled form. It counts as tissue-based. In a few lines:
(§1)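 Rat brain sagittal sections (20 µm) preincubated 20 min at 25 °C in Tris-HCl buffer pH 7.5 (NaCl, KCl, MgCl2, CaCl2), then 30 min at 25 °C with [125I] tracer (100 kBq, 0.03–0.04 nM) plus competitor (10 µM; glycine 1 or 10 mM). Cold washes, imaging plate 3 days, ROI PSL minus background per mm². % control from ≥triplicate slices, three rats.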

In data set [2] the target is T1, Sodium- and chloride-dependent glycine transporter 1 (Rattus norvegicus). Put plainly: Binding affinity to GlyT1 in rat brain cerebellum at 0.03 to 0.04 nM preincubated for 20 mins in binding buffer before compound addition measured after 30 mins by autoradiography in presence of 10 mM GlyT1 substrate glycine relative to control. It counts as tissue-based. The following applies: tested as the 125I-labelled form. The essentials:
as §1

The target is the same in data set [3]. As to the kind of experiment: Binding affinity to GlyT1 in rat brain thalamus at 0.03 to 0.04 nM preincubated for 20 mins in binding buffer before compound addition measured after 30 mins by autoradiography relative to control. It counts as tissue-based. The following applies: tested as the 125I-labelled form.
Data set [4] has the same target. Put plainly: Binding affinity to GlyT1 in rat cortical brain homogenate assessed per mg of protein after 60 mins by gamma counting. It counts as tissue-based. The following applies: tested as the 125I-labelled form. In a few lines:
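Saturation binding on washed rat cortical membranes (25 µg protein) with [125I]tracer 0.1–20 nM in TB1 buffer (120 mM NaCl, 2 mM KCl, 1 mM CaCl2, 1 mM MgCl2, 10 mM HEPES, pH 7.5), 60 min at room temperature. Nonspecific binding defined with 10 µM unlabeled ligand. GF/B filtration with ice-cold buffer washes, gamma counting; Kd and Bmax from saturation analysis.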

In data set [5] the target is T2, Sodium- and chloride-dependent glycine transporter 1 (Homo sapiens, UniProt P48067).
T2 sequence (P48067 whole entry): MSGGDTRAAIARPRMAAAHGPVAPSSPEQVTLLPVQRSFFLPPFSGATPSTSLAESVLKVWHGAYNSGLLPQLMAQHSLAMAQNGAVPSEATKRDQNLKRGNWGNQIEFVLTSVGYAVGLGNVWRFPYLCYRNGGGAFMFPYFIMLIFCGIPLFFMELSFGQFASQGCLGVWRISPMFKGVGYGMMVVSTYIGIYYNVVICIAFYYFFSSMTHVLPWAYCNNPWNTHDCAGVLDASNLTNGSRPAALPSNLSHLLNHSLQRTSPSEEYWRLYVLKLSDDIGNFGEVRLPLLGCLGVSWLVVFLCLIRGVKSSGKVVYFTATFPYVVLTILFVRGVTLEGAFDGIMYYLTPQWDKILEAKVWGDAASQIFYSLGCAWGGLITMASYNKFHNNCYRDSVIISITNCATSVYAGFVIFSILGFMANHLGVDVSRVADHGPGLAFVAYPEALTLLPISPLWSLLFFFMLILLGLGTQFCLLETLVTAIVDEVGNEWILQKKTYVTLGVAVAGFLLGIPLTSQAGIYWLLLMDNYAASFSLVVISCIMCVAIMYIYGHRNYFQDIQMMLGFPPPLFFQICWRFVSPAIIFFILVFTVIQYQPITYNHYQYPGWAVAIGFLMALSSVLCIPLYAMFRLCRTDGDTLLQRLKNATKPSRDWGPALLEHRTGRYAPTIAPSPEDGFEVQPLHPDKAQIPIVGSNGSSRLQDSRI
As to the kind of experiment: Inhibition of GlyT1 in human JAR cells assessed as inhibition of [3H]glycine uptake preincubated for 1 mins measured after 2 hrs by liquid scintillation counting. It counts as cell-based. The essentials:
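[3H]glycine (final 10 µM) was added for 2 h at room temperature; nonspecific uptake was defined with 10 mM glycine. Cells were lysed in NaOH and counted by liquid scintillation. IC50 values are from at least three measurements, mean ± SEM.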

Data set [6] has as its target T1, Sodium- and chloride-dependent glycine transporter 1 (Rattus norvegicus). As to the kind of experiment: Binding affinity to GlyT1 in rat brain cerebral cortex at 0.03 to 0.04 nM preincubated for 20 mins in binding buffer before compound addition measured after 30 mins by autoradiography in presence of 0.01 mM GlyT1 inhibitor ALX5407 relative to control. It counts as tissue-based. The following applies: tested as the 125I-labelled form. The essentials:
as §1

The test system of a further data set is Spleen. Put plainly: Drug uptake in ddY mouse spleen at 11.1 kBq, iv after 30 min by gamma counting. It counts as ADME, organism-based. The following applies: in vivo, 0.5 h. The essentials: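 Male ddY mice (6 weeks, 30–35 g) were given about 11.1 kBq of [125I]tracer in 0.1 mL i.v. via the tail vein. At each time point the animals were killed and organs dissected, weighed and gamma-counted. Uptake is expressed as % injected dose per gram of tissue, mean ± SD, n = 5–6.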

The next data set relates to Brain. Put plainly: Drug uptake in ddY mouse brain at 11.1 kBq, iv after 60 min by gamma counting. It counts as ADME, organism-based. The following applies: in vivo, 1 h. In a few lines:
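Male ddY mice (6 weeks, 30–35 g) received about 11.1 kBq [125I]tracer in 0.1 mL i.v. via tail vein. Killed at set times, organs dissected and weighed, radioactivity gamma counted. Reported as % injected dose/g tissue, mean ± SD, n = 5–6.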

Results on two compounds are retold here after ChEMBL document CHEMBL1938298, “Synthesis and characterization of [¹²⁵I]2-iodo N-[(S)-{(S)-1-methylpiperidin-2-yl}(phenyl)methyl]3-trifluoromethyl-benzamide as novel imaging probe for glycine transporter 1” (Bioorg Med Chem, 2011).

Activity calls are given as the source filed them. The calls are words filed in the database; no cut-off is given here.

One may read the IC50 as the point on the concentration scale where inhibition reaches its midpoint. As to `CN1CCCC[C@H]1[C@@H](NC(=O)c1cccc(C(F)(F)F)c1I)c1ccccc1`, the outcome (with Mus musculus; in [3]) was Active. Also, the Activity in [1] worked out at 25.3%; in data set [2], 44.9%; in data set [6] it was 57.6%. The Bmax in data set [4] turned out to be 3.4 pmol. For the same compound, in [5], the IC50 came to 2.35 nM.

For `CN1CCCC[C@H]1[C@@H](NC(=O)c1cccc(C(F)(F)F)c1[125I])c1ccccc1`, the figures for the Drug uptake in the data set on Spleen and in the data set on Brain were 7.68 % ID/g and 1.85 % ID/g, respectively.
